Only some compounds are listed: those with a hit (about 3.8% of all), similar ones and a draw of the others.
T cell modulator – T cell immune modulation candidate. actives 0.068% (n = 330,000). response (vesicle binding), % at 7 µM. 2C CD8+ T cell-vesicle binding, flow cytometry; stronger effect = lower value. AID 2052;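 active = response, share of CD8 T cells binding vesicles, and their 90th percentile fluorescence all below set limits, cut at about 80% in these data, passing the limit was not always enough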;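 note: values below 100% mean blocked vesicle binding to the CD8+ T cells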
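Read-out – percent CD8+ FL2 mean versus row control · System – murine 2C transgenic CD8+ T lymphocytes · Times – 1.5 h cell–vesicle binding at 37 °C, then 20 min icy labelling · Control set – naked vesicles low, QL9 vesicles with vehicle high · Detection – cytometric PE anti-B7-1 and Alexa647 anti-CD8 signals after 1% paraformaldehyde fixation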
MPTP block – inhibitors of mitochondrial permeability transition pore; isolated mouse mitochondria, Ca2+ swelling absorbance, 30 min; AID 602449; actives 1.4% (n = 360,000); inhibition, % at 10 µM;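 active = inhibition of 50% or more, scaled per plate between neutral and stimulator controls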;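 note: 0% = DMSO wells given calcium and 100% = 1 mM EGTA wells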
Exocytosis inh – blocks lytic granule exocytosis | actives 0.66% (n = 360,000) | inhibition, % at 10 µM | TALL-104 LAMP-1 surface exposure, flow cytometry; cells stimulated with thapsigargin and PMA | AID 651702;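 active = inhibition above about 55%, limit read from the data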
rCAG RNA binder – binds r(CAG) RNA repeats; actives 1.3% (n = 370,000); inhibition, % at 3 µM; r(CAG) RNA repeat, TO-PRO-1 dye displacement fluorescence;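 active = inhibition above the plate cutoff, the mean of all test compounds on that plate plus 3 SD, cut at about 35% in these data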;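 note: 0% = DMSO alone and 100% = 100 µM mitoxantrone as full dye displacement; higher means more dye released from RNA so lower well fluorescence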
V-ATPase pH – regulators of yeast V-ATPase proton transport | S. cerevisiae, pHLuorin cytosolic pH fluorescence | response, % at 10 µM | actives 0.37% (n = 350,000) | AID 504577; in the data active = response mostly above about 7.3%, no sharp cut-off; inactive = mostly below about 5.4%; note: actives read high
B2AR ag – agonists of human beta-2 adrenergic receptor inducing internalization; P07550; Am2.2-beta2AR cells, FAP receptor internalization, flow cytometry; response, % (concentration not given with the values); actives 0.43% (n = 340,000); AID 504454;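 active = response above a set limit, near 3 SD of response in nonfluorescent compounds, cut at about 42% in these data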
Target sequence (P07550 whole entry, looked up): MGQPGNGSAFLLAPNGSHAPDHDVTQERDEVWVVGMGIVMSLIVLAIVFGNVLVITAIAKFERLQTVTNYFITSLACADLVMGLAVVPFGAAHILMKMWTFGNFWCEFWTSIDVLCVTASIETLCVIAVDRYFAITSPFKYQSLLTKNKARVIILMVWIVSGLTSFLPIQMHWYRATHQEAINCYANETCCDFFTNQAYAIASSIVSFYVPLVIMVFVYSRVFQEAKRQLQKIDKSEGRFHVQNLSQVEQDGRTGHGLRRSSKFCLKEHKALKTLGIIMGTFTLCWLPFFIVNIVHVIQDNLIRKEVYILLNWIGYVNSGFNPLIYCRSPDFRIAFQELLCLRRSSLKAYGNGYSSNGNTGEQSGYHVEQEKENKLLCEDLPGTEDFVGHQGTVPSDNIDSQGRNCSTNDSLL
Active calls of the source: *.

For Cc1cc(C)c2c(-n3cccc3)c(C(=O)NNS(=O)(=O)c3ccc(Cl)cc3)sc2n1 the results were T cell modulator 302, MPTP block 6, Exocytosis inh 0, rCAG RNA binder 35*, V-ATPase pH 2 and B2AR ag 6.
For O=S(=O)(CC1NCCc2ccccc21)NCCc1ccccc1 (stereo not drawn) the results were rCAG RNA binder 2.
O=C(CCc1ccccc1)N[C@H]1[C@H](OC(=O)c2cnccn2)CCC[C@]12C(=O)N(Cc1ccccc1)c1ccccc12 was read as rCAG RNA binder 6.
`COC(=O)[C@]12C[C@H](CC(=O)NCCC(C)C)C(=O)N(CCC3=CCCCC3)C1=C[C@H](C(C)C)O[C@@H]2C1CC1` gave rCAG RNA binder 3.
CN(C)S(=O)(=O)c1ccc(NC(=O)c2ccc([N+](=O)[O-])cc2)cc1 was read as T cell modulator 0.0*, MPTP block 0, Exocytosis inh -6, rCAG RNA binder 0, V-ATPase pH 3 and B2AR ag -3.
Screening CCCCNC(=O)C1CCCN1C(=O)Nc1ccc(Cl)cc1 (stereo not drawn) returned rCAG RNA binder 1.
O=C1NC(c2ccc3c(c2)OCO3)c2c(-c3ccccc3)n[nH]c21 (stereo not drawn) was read as rCAG RNA binder 5.
`O=C(O)CC(NC(=O)c1cccc(F)c1)c1ccc(OC2CCCC2)cc1` (stereo not drawn) gave T cell modulator 208, MPTP block 1, Exocytosis inh -1, rCAG RNA binder 10, V-ATPase pH 9 and B2AR ag -14.
`COc1ccc(C(C)=O)cc1CSc1nnc(-c2ccc(Cl)cc2)n1-c1ccccc1` gave T cell modulator 200, MPTP block 0, Exocytosis inh 73*, rCAG RNA binder -4, V-ATPase pH -2 and B2AR ag 3.
For Cc1cccc(NC(=O)NNC(=O)c2ccc(C)c([N+](=O)[O-])c2)c1 the results were T cell modulator 204, MPTP block -1, Exocytosis inh -1, rCAG RNA binder 3, V-ATPase pH 1 and B2AR ag -1.
FC(F)(F)c1cc(Cl)c2nc(-c3ccccc3)c(Cc3cccc(Cl)c3)n2c1 was read as MPTP block 2, Exocytosis inh -1 and rCAG RNA binder 41*.
`Nc1ccccc1Sc1nc2ccccc2[nH]1` gave T cell modulator 508, MPTP block 0, Exocytosis inh 61*, rCAG RNA binder 12, V-ATPase pH 2 and B2AR ag 9.
Screening CN(Cc1ccccc1)c1nc2c(c(=O)n(C)c(=O)n2C)n1CCCc1ccccc1 returned T cell modulator 381, MPTP block 0, Exocytosis inh 66*, rCAG RNA binder 0, V-ATPase pH -4 and B2AR ag -1.
For COc1ccccc1CNC(=O)NNC(=O)CCn1nc(C)c([N+](=O)[O-])c1C the results were rCAG RNA binder 1.
Screening O=C(C=Cc1ccccn1)c1ccccc1O returned MPTP block -1, Exocytosis inh -9, rCAG RNA binder 3, V-ATPase pH 11 and B2AR ag 49*.
Screening O=C(O)c1cccc(NC(=S)N/N=C/c2cccc(O)c2)c1 returned T cell modulator 271, MPTP block 0, Exocytosis inh -3, rCAG RNA binder 4 and B2AR ag 1.
O=[N+]([O-])/C=C/c1c(OCc2ccccc2)ccc2ccccc12 was read as T cell modulator 241, MPTP block -4, Exocytosis inh 78*, V-ATPase pH 4 and B2AR ag 89*.
O=C(O)C1C2C=CC(O2)C1C(=O)Nc1ccc(S(=O)(=O)Nc2ccccc2)cc1 (stereo not drawn) was read as T cell modulator 625, MPTP block 6, Exocytosis inh 102*, rCAG RNA binder 5, V-ATPase pH 1 and B2AR ag 2.
`N#CCN1CCN(CC(=O)Nc2ccc(OCc3ccccc3)cc2)CC1` gave T cell modulator 422, MPTP block 1, Exocytosis inh 0, rCAG RNA binder 0, V-ATPase pH 0 and B2AR ag 42*.
COc1ccc(C2=CC(=O)CCC2)cc1 was read as MPTP block -2, Exocytosis inh 94*, rCAG RNA binder 3, V-ATPase pH 0 and B2AR ag 0.
`CCc1cccc(OCC(=O)Nc2c[nH]c(=O)[nH]c2=O)c1` gave T cell modulator 140, MPTP block 0, Exocytosis inh 0, rCAG RNA binder 2, V-ATPase pH 9 and B2AR ag -5.
`CCOCCCNC(=O)c1cc2c(=O)n3cccc(C)c3nc2n1C` gave T cell modulator 616, MPTP block 0, Exocytosis inh -4, rCAG RNA binder 1, V-ATPase pH 16* and B2AR ag 24.
Screening CCN(CC(=O)NCc1cccs1)C(=O)c1cccc(S(=O)(=O)N2CC(C)OC(C)C2)c1 (stereo not drawn) returned T cell modulator 182, MPTP block -1, Exocytosis inh -9, rCAG RNA binder 3 and B2AR ag -1.
`CCOc1cc(/C=C2\SC(=N)N(c3nonc3N)C2=O)ccc1OCCN1CCOCC1` gave T cell modulator inactive, MPTP block 0, Exocytosis inh -2, rCAG RNA binder 40*, V-ATPase pH -1 and B2AR ag 8.
OC(c1ccccc1)(c1ccccc1)C1CCN(CCCNc2cccc(OC(F)(F)F)c2)CC1 was read as rCAG RNA binder 2.
For CCN1CCN(c2ccc(S(=O)(=O)N3CCCCC3)cc2NC(=O)/C=C/c2ccc([N+](=O)[O-])cc2)CC1 the results were T cell modulator inactive, MPTP block -1, Exocytosis inh 36, rCAG RNA binder 6, V-ATPase pH 1 and B2AR ag 15.
For CCOC(=O)/C=C/C(=O)OCC(=O)NCc1ccccc1 the results were T cell modulator 99, MPTP block -1, Exocytosis inh -6, rCAG RNA binder -6, V-ATPase pH -1 and B2AR ag 44*.
`C[C@@H]1Cc2c(O)c(O)cc(O)c2C(=O)O1` gave T cell modulator 59, MPTP block 2, Exocytosis inh 4, V-ATPase pH -6 and B2AR ag 1.
For CC[C@@H](CCC(=O)N(c1ccccc1)c1ccccc1)c1ccc(C)cc1 the results were rCAG RNA binder -1.
`COc1cccc(-n2c(N)c(C(=O)Nc3c(C)n(C)n(-c4ccccc4)c3=O)c3nc4ccccc4nc32)c1` gave T cell modulator 306, MPTP block 1, Exocytosis inh -19, rCAG RNA binder 11, V-ATPase pH -2 and B2AR ag 66*.
